Measurements from different studies.
Protocols differ between the studies behind these lines.
HSD11B1: 11-beta-hydroxysteroid dehydrogenase 1 (HSD11B1, Homo sapiens, UniProt P28845)
SLC10A2: Ileal sodium/bile acid cotransporter (SLC10A2, Homo sapiens, UniProt Q12908)
DRD5: D(1B) dopamine receptor (DRD5, Homo sapiens, UniProt P21918)
SETD7: Histone-lysine N-methyltransferase SETD7 (SETD7, Homo sapiens, UniProt Q8WTS6)
CNR2: Cannabinoid receptor 2 (CNR2, Homo sapiens, UniProt P34972)

Structure (SMILES) | target | test | system | setting | inhibition [%]
O=C(c1ccc(Cl)cc1)N(Cc1ccccc1)C1CCCCC1 | Beta-2 adrenergic receptor (ADRB2, Homo sapiens, UniProt P07550) | cell-free assay |  | 10 µM | 1.6
CCC(C)(C)C(=O)O[C@H]1C[C@@H](C)C=C2C=C[C@H](C)[C@H](CC[C@@H]3C[C@@H](O)CC(=O)O3)[C@H]21 | HSD11B1 | enzyme activity, inhibitor |  | 20 µM, lysate | < 40
NS(=O)(=O)c1cc2c(cc1Cl)N=CNS2(=O)=O | SLC10A2 | transporter uptake, inhibitor, radiometric |  | 1 mM | 25.3
C=C(C)C(=O)Nc1cc(C(=O)O)cc(C(=O)O)c1 | Galanin receptor type 1 (GALR1, Homo sapiens, UniProt P47211) | cell-free assay, radioligand |  | 10 µM | 22
CCN(CC)c1ccc(C2Nc3ccc(C(=O)c4ccccc4)cc3NC3=C2C(=O)CC(C)(C)C3)cc1 (centres unmarked) | DRD5 | ligand displacement, radioligand |  | 10 µM | 37
COc1cc(NC(C)CCCN)c2ncccc2c1 (centres unmarked) | SETD7 | cell-free assay |  | 10 µM | -19
CCCCc1oc2ccccc2c1C(=O)c1cc(I)c(OCCN(CC)CC)c(I)c1 | HSD11B1 | enzyme activity, inhibitor |  | 20 µM, lysate | < 40
O=C(c1ccccc1)c1ccc2n1CCC2C(=O)O (centres unmarked) | SLC10A2 | transporter uptake, inhibitor, radiometric |  | 1 mM | < 10
O=C(O[C@@H]1Cc2c(O)cc(O)cc2O[C@@H]1c1cc(O)c(=O)c2c(O)c(O)cc([C@H]3Oc4cc(O)cc(O)c4C[C@H]3OC(=O)c3cc(O)c(O)c(O)c3)c2c1)c1cc(O)c(O)c(O)c1 | SETD7 | cell-free assay |  | 10 µM | 38
O=C(NC[C@H]1CN(c2ccc(N3CCOCC3=O)cc2)C(=O)O1)c1ccc(Cl)s1 | Coagulation factor X (F10, Homo sapiens, UniProt P00742) | enzyme activity, inhibitor, absorbance |  | 0.1 µM | 88.6
CCCCNc1cc(C(=O)O)cc(S(N)(=O)=O)c1Oc1ccccc1 | SLC10A2 | transporter uptake, inhibitor, radiometric |  | 1 mM | 78.1
O=C(O[C@@H]1Cc2c(O)cc(O)cc2O[C@@H]1c1cc(O)c(O)c(O)c1-c1c([C@H]2Oc3cc(O)cc(O)c3C[C@H]2O)cc(O)c(O)c1O)c1cc(O)c(O)c(O)c1 | SETD7 | cell-free assay |  | 10 µM | 53
O=C1N=C(N2CCCCN2)S/C1=C\c1ccc(F)cc1O | Galanin receptor type 2 (GALR2, Homo sapiens, UniProt O43603) | ligand displacement, radioligand |  | 10 µM | < 10
CC(CCc1ccccc1)NCC(O)c1ccc(O)c(C(N)=O)c1 (centres unmarked) | SLC10A2 | transporter uptake, inhibitor, radiometric |  | 1 mM | 38.6
CCCNc1nc2ccccc2n1Cc1ccc(Cl)cc1 | DRD5 | ligand displacement |  | 10 µM | 69.6
O=C(O)CCCCCCCCCCCC[C@@H]1C=CCC1 | SETD7 | cell-free assay |  | 10 µM | -48

Structure (SMILES) | target | test | system | setting | inhibition [%]
COc1ccc2c(c1)c(CC(=O)O)c(C)n2C(=O)c1ccc(Cl)cc1 | SLC10A2 | transporter uptake, inhibitor, radiometric |  | 1 mM | 93.2
CN(C)c1ccc2nc3ccc(=[N+](C)C)cc-3sc2c1 | SETD7 | cell-free assay |  | 10 µM | 35
COc1cc(NC(C)=O)c(Cl)cc1C(=O)Nc1nccs1 | CNR2 | cell-free assay |  | 10 µM | 25
CCN1CCN(Cc2ccc(NC(=O)c3ccc(C)c(/C=C/c4cnc5[nH]ccc5c4OC)c3)cc2C(F)(F)F)CC1 | Casein kinase I isoform alpha (CSNK1A1, Homo sapiens, UniProt P48729) | target engagement in cells, inhibitor, chemoproteomics | A-375 | 5 µM | -58.8
CN1CCN(CCCOc2ccc(=O)n(-c3ccc(Cl)c(Cl)c3)n2)CC1 | CNR2 | ligand displacement |  | 1 µM | 27.4
C=CCSCC1Nc2cc(Cl)c(S(N)(=O)=O)cc2S(=O)(=O)N1 (centres unmarked) | SLC10A2 | transporter uptake, inhibitor, radiometric |  | 1 mM | 57.9
CC(=O)N[C@H]1CSSC[C@@H](C(=O)N[C@H](Cc2c[nH]c3ccccc23)C(N)=O)NC(=O)[C@H](Cc2ccccc2)NC(=O)[C@H](CCCNC(=N)N)NC1=O | Melanocortin receptor 5 (MC5R, Homo sapiens, UniProt P33032) | ligand displacement, radioligand |  | 10 µM, 40 min | 0
CNC(=O)c1cc(Oc2ccc(NC(=O)Nc3ccc(Cl)c(C(F)(F)F)c3)cc2)ccn1 | G protein-coupled receptor kinase 5 (GRK5, Homo sapiens, UniProt P34947) | enzyme activity, inhibitor |  | 10 µM | 0
CN(C)c1ccc(C(=C2C=CC(=[N+](C)C)C=C2)c2ccc(N(C)C)cc2)cc1 | SETD7 | cell-free assay |  | 10 µM | 59
CN(CCOc1ccc(CC2SC(=O)NC2=O)cc1)c1ccccn1 (centres unmarked) | HSD11B1 | enzyme activity, inhibitor |  | 20 µM, lysate | < 40
O=C(O)c1cc(O)c2c(c1)[C@H]([C@H]1c3cc(C(=O)O)cc(O)c3C(=O)c3c(O[C@@H]4O[C@H](CO)[C@@H](O)[C@H](O)[C@H]4O)cccc31)c1cccc(O[C@@H]3O[C@H](CO)[C@@H](O)[C@H](O)[C@H]3O)c1C2=O | SETD7 | cell-free assay |  | 10 µM | 36
CCN(c1cc(C#CCN2CCOCC2)cc(C(=O)NCc2c(C)cc(C)[nH]c2=O)c1C)[C@H]1CC[C@H](N(C)CCOC)CC1 | SETD7 | enzyme activity, inhibitor |  | 1 µM | 6
NS(=O)(=O)c1cc2c(cc1Cl)NCNS2(=O)=O | SLC10A2 | transporter uptake, inhibitor, radiometric |  | 1 mM | 25.8
CN1CC(Oc2cnc(C#N)cc2-c2ccn3nc(NC(=O)C4CC4)cc3c2)C1 | Cyclin-dependent kinase-like 3 (CDKL3, Homo sapiens, UniProt Q8IVW4) | enzyme activity, inhibitor |  | 1 µM | 1
O=C1C=CC(=O)c2c(O)cccc21 | SETD7 | cell-free assay |  | 10 µM | 13
NS(=O)(=O)c1cc2c(cc1C(F)(F)F)NC(Cc1ccccc1)NS2(=O)=O (centres unmarked) | SLC10A2 | transporter uptake, inhibitor, radiometric |  | 1 mM | 64.5
